# Assay results from paper PMC12435242 (Proceedings of the National Academy of Sciences of the …, 2025).
# Key:
# [1] = target: SV2A-D670A (Homo sapiens, UniProt Q7L0J3, D670A); assay: 3H-LEV binding with or without UCB1244283, primary site mutant
# [2] = target: SV2A-W300A (Homo sapiens, UniProt Q7L0J3, W300A); assay: as above
# [3] = tested on: SV2A compared to SV2B and SV2C; conditions: cited from earlier work
# [4] = target: SV2A (Homo sapiens, UniProt Q7L0J3); assay: 3H-UCB-J binding with or without UCB1244283; conditions: Kd of 3H-UCB-J binding to SV2A
# [5] = target: wild-type SV2A (SV2AΔ64-mVenus) (Homo sapiens, UniProt Q7L0J3); assay: 3H-LEV filter binding, concentration-response of UCB1244283
# Procedure, shortened: (§1)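 Human SV2AΔ64 (C-terminal mVenus/TwinStrep/His10), wild-type or point mutant, PEI-transfected into suspension tsA201 cells. Membranes harvested 48–60 h later and loaded at equal SV2A by FSEC. Incubated 45 min on ice with 3.3 µM 3H-LEV and test compound 1 nM–30 µM; nonspecific binding defined with 1 mM PSL. PEI-soaked glass-fibre filtration, scintillation counting. EC50 by three-parameter log(agonist) fit; triplicate; mean ± SEM.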
# [6] = target: SV2A-F184A (Homo sapiens, UniProt Q7L0J3, F184A); assay: as above
# Procedure, shortened: as §1
# [7] = target: SV2A-F188A (Homo sapiens, UniProt Q7L0J3, F188A); assay: as above
# Procedure, shortened: as §1
# [8] = target: SV2A-G659C (Homo sapiens, UniProt Q7L0J3, G659C); assay: 3H-LEV filter binding, concentration-response of UCB1244283
# [9] = target: SV2A A308S mutant (Homo sapiens, UniProt Q7L0J3, A308S); assay: 3H-LEV filter binding, concentration-response of UCB1244283; conditions: 3H-LEV 3.3 µM
# Procedure, shortened: (§2)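 Membranes came from tsA201 cells transfected with PEI and harvested at 48–60 h. Cells expressed human SV2A mutants lacking residues 1–64, tagged C-terminally with mVenus/TwinStrep/His10. Equal protein per FSEC was used. Incubation was 45 min on ice with 3H-LEV 3.3 µM plus test compound, 1 nM–30 µM final. Nonspecific binding was set with 1 mM unlabeled PSL. Filtration used 1% PEI-soaked glass-fibre filters, with an ice-cold TBS150 wash, then scintillation counting. Assays were run in triplicate and fitted to a three-parameter log(agonist)–response curve.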
# [10] = target: SV2A T465A mutant (Homo sapiens, UniProt Q7L0J3, T465A); assay: as above; conditions: 3H-LEV 3.3 µM
# Procedure, shortened: as §2
# [11] = target: SV2A L655Q mutant (Homo sapiens, UniProt Q7L0J3, L655Q); assay: as above; conditions: 3H-LEV 3.3 µM
# Procedure, shortened: as §2
# [12] = target: SV2A G659N mutant (Homo sapiens, UniProt Q7L0J3, G659N); assay: as above; conditions: 3H-LEV 3.3 µM
# Procedure, shortened: as §2
# [13] = tested on: SV2A; conditions: cited from earlier work
# [14] = tested on: SV2A in human brain membranes; conditions: cited from earlier work
# [15] = tested on: sound-sensitive mice; conditions: cited from earlier work
# [16] = tested on: PSL-bound SV2A complex; conditions: cited from earlier work
# [17] = tested on: all SV2 members (SV2s); conditions: cited from earlier work
# [18] = by slowing the rate of dissociation
# Sequence of wild-type SV2A (SV2AΔ64-mVenus) (Q7L0J3 65-742 limits assumed, stated change not applied): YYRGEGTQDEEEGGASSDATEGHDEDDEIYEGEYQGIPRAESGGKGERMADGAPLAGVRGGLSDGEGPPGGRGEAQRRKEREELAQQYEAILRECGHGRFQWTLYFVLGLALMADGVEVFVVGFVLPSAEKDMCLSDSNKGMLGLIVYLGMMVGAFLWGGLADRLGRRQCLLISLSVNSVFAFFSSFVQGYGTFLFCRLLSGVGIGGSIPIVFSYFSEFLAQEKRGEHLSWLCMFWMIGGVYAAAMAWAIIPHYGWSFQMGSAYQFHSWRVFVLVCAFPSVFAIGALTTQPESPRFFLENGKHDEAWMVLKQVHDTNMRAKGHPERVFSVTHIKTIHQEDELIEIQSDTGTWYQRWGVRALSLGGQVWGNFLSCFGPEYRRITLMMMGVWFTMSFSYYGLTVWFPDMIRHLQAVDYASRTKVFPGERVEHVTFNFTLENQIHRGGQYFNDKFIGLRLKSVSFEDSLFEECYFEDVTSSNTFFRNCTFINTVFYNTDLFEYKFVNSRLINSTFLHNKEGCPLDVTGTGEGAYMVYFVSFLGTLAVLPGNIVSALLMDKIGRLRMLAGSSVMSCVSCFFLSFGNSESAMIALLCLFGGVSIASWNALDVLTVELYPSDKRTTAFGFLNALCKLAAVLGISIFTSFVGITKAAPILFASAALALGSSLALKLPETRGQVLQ
# Sequence of SV2A (Homo sapiens, UniProt Q7L0J3) (Q7L0J3 65-742 limits assumed): as the sequence (Q7L0J3 65-742 limits assumed, stated change not applied) above
# Sequence of SV2A-G659C (Q7L0J3 65-742 G659C limits assumed): as the sequence (Q7L0J3 65-742 limits assumed, stated change not applied) above, with G595C counted along it
# Sequence of SV2A-D670A (Q7L0J3 65-742 D670A limits assumed): as the sequence (Q7L0J3 65-742 limits assumed, stated change not applied) above, with D606A counted along it
# Sequence of SV2A-F184A (Q7L0J3 65-742 F184A limits assumed): as the sequence (Q7L0J3 65-742 limits assumed, stated change not applied) above, with F120A counted along it
# Sequence of SV2A-F188A (Q7L0J3 65-742 F188A limits assumed): as the sequence (Q7L0J3 65-742 limits assumed, stated change not applied) above, with F124A counted along it
# Sequence of SV2A-W300A (Q7L0J3 65-742 W300A limits assumed): as the sequence (Q7L0J3 65-742 limits assumed, stated change not applied) above, with W236A counted along it
# Sequence of SV2A L655Q mutant (Q7L0J3 65-742 L655Q limits assumed): as the sequence (Q7L0J3 65-742 limits assumed, stated change not applied) above, with L591Q counted along it
# Sequence of SV2A A308S mutant (Q7L0J3 65-742 A308S limits assumed): as the sequence (Q7L0J3 65-742 limits assumed, stated change not applied) above, with A244S counted along it
# Sequence of SV2A G659N mutant (Q7L0J3 65-742 G659N limits assumed): as the sequence (Q7L0J3 65-742 limits assumed, stated change not applied) above, with G595N counted along it
# Sequence of SV2A T465A mutant (Q7L0J3 65-742 T465A limits assumed): as the sequence (Q7L0J3 65-742 limits assumed, stated change not applied) above, with T401A counted along it
compound,measurement,setting,value
"CC[C@@H](C(N)=O)N1CCCC1=O [LEV, 2S-(2-oxo-1-pyrrolidinyl)butanamide]",LEV binding to mutant,"[1]; D670A, with or without UCB1244283",unable to measure any significant LEV binding
same,LEV binding to mutant,"[2]; W300A, with or without UCB1244283",unable to measure any significant LEV binding
same,higher affinity for SV2A compared to SV2B and SV2C,[3],at least 100 fold
"Cc1cnccc1CN1C[C@@H](c2cc(F)c(F)c(F)c2)CC1=O [UCB-J, (4R)-1-((3-Methyl-4-pyridinyl)methyl)-4-(3,4,5-trifluorophenyl)-2-pyrrolidinone]",Kd,[4]; in the absence of UCB1244283,5.3 ± 0.8 nM
same,Kd,[4]; in the presence of saturating UCB1244283,6 ± 1 nM
"COc1ccccc1NC(=O)CC(C)Cc1cc(C)cc(C)c1 (centres unmarked) [UCB1244283, 4-(3,5-dimethylphenyl)-N-(2-methoxyphenyl)-3-methylbutanamide]",EC50,[5],700 ± 300 nM
same,increase in specific counts of 3H-LEV binding,"[5]; saturating 3H-LEV (~4 µM), with vs without UCB1244283 30 µM",~ 2 fold
same,EC50,[6],200 ± 40 nM
same,enhancement of EC50 for UCB1244283 compared to wild-type,[6]; F184A mutant,~ 3 fold
same,EC50,[7],70 ± 10 nM
same,enhancement of EC50 for UCB1244283 compared to wild-type,[7]; F188A mutant,~9 fold
same,EC50,[8],1000 ± 800 nM
same,reduction in Bmax of 3H-LEV binding compared to wild-type,"[8]; G659C mutant, with UCB1244283",~ 4 fold
same,change in LEV binding on addition of UCB1244283,[9],do not show a significant change in LEV binding
same,change in LEV binding on addition of UCB1244283,[10],do not show a significant change in LEV binding
same,change in LEV binding on addition of UCB1244283,[11],do not show a significant change in LEV binding
same,change in LEV binding on addition of UCB1244283,[12],do not show a significant change in LEV binding
same,effect on maximum specific binding (Bmax) of 3H-LEV,"[1]; UCB1244283 30 µM, 3H-LEV 3.3 µM, SV2A-D670A",does not enhance
same,effect on maximum specific binding (Bmax) of 3H-LEV,"[2]; UCB1244283 30 µM, 3H-LEV 3.3 µM, SV2A-W300A",does not enhance
same,increase in binding affinity for BRV on incubation of UCB1244283 with SV2A,[13]; [18],10 fold
same,increase in binding affinity for LEV on incubation of UCB1244283 with SV2A,[13]; [18],2.5 fold
same,increase in maximum binding capacity (Bmax) for BRV,[13]; with UCB1244283,1.4 fold
same,increase in maximum binding capacity (Bmax) for LEV,[13]; with UCB1244283,twofold
same,effect of UCB1244283 on BRV binding,[14],increases both the Bmax and binding affinity
same,effect of UCB1244283 on LEV binding,[14],only increases the Bmax
same,protection against seizures,[15],protection against both tonic and clonic seizures
same,binding to the PSL-bound SV2A complex,[16],does not bind
"CCC[C@@H]1CC(=O)N([C@@H](CC)C(N)=O)C1 [BRV, (2S)-2-((4R)-2-oxo-4-propylpyrrolidin-1-yl)butanamide]",higher affinity for SV2A compared to SV2B and SV2C,[3],at least 100 fold
"COCc1nn2c(CN3CC(CC(F)(F)Cl)CC3=O)c(C(F)(F)F)nc2s1 (single isomer, unassigned) [PSL]",affinity for all SV2 members,[17],nanomolar affinity
